Source: ChEMBL document CHEMBL1255453, “Affinity of ceftaroline and other beta-lactams for penicillin-binding proteins from Staphylococcus aureus and Streptococcus pneumoniae” (Antimicrob Agents Chemother, 2010)
Converted amounts (≈) assume the structure as drawn.

What was measured:
Streptococcus pneumoniae [1] = assay: Antibacterial activity against penicillin-resistant Streptococcus pneumoniae 1564 by macrodilution method; type: functional
How it was run: (§1)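 CLSI broth macrodilution MICs. The S. aureus set is 5 MRSA strains (hVISA, VISA, VRSA) plus 1 MSSA. The S. pneumoniae set is 7 clonally unrelated clinical isolates, categorised by penicillin G against 2006 CLSI M100-S17 criteria (resistant ≥2 μg/ml, susceptible ≤0.06 μg/ml).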

Streptococcus pneumoniae [2] = assay: Antibacterial activity against penicillin-resistant Streptococcus pneumoniae 2688 by macrodilution method; type: functional; how it was run: as §1
Streptococcus pneumoniae [3] = assay: Antibacterial activity against penicillin-resistant Streptococcus pneumoniae 3413 by macrodilution method; type: functional; how it was run: as §1
Staphylococcus aureus [4] = assay: Antibacterial activity against methicillin-resistant, heteroresistant vancomycin-intermediate, beta-lactamase-negative Staphylococcus aureus 873 by macrodilution method; type: functional; how it was run: as §1
Staphylococcus aureus [5] = assay: Antibacterial activity against methicillin-, vancomycin-resistant, beta-lactamase-positive Staphylococcus aureus 510 by macrodilution method; type: functional; how it was run: as §1
Staphylococcus aureus [6] = assay: Antibacterial activity against methicillin-, daptomycin-resistant, vancomycin-intermediate, beta-lactamase-positive Staphylococcus aureus 25 by macrodilution method; type: functional; how it was run: as §1
[7] = Binding affinity to methicillin-, vancomycin-susceptible Staphylococcus aureus ATCC 29213 PBP1 by competitive binding assay
How it was run: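 MSSA grown in brain heart infusion broth and harvested at OD600 0.3–0.4. Lysed with lysozyme, lysostaphin, DNase I, freeze-thaw and sonication; membranes collected at 100,000 × g. Membranes (100 μg protein) incubated with β-lactam 10 min at 37°C, then Bocillin FL 40 μg/ml, 15 min at 37°C. SDS-PAGE, fluorescence at 520 nm. IC50 is 50% inhibition of Bocillin FL binding; 3 membrane isolations.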

[8] = Binding affinity to methicillin-resistant, vancomycin-intermediate, beta-lactamase-positive Staphylococcus aureus 1287 PBP1 by competitive binding assay
[9] = Binding affinity to against methicillin-, daptomycin-resistant, vancomycin-intermediate, beta-lactamase-positive Staphylococcus aureus 25 PBP1 by competitive binding assay
How it was run: (§2)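 MRSA strain harvested in stationary phase (OD600 >2.00). Membranes prepared by enzymatic lysis, freeze-thaw, sonication and ultracentrifugation, then preincubated with clavulanic acid 1 mg/ml. β-Lactam competition 10 min at 37°C, then Bocillin FL 40 μg/ml, 15 min at 37°C. SDS-PAGE, 520 nm imaging; IC50 = 50% inhibition of Bocillin FL labeling; 3 membrane isolations.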

[10] = Binding affinity to methicillin-, linezolid-resistant, vancomycin-intermediate, beta-lactamase-positive Staphylococcus aureus 2149A PBP2 by competitive binding assay
[11] = Binding affinity to against methicillin-, daptomycin-resistant, vancomycin-intermediate, beta-lactamase-positive Staphylococcus aureus 25 PBP2 by competitive binding assay; how it was run: as §2
[12] = Binding affinity to against methicillin-, daptomycin-resistant, vancomycin-intermediate, beta-lactamase-positive Staphylococcus aureus 25 PBP3 by competitive binding assay; how it was run: as §2
[13] = Binding affinity to methicillin-, vancomycin-susceptible Staphylococcus aureus ATCC 29213 PBP4 by competitive binding assay
How it was run: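 S. aureus grown in brain heart infusion broth and harvested at OD600 0.3 to 0.4. Membranes were prepared by lysozyme/lysostaphin/DNase I treatment, freeze-thaw, sonication and ultracentrifugation. Membranes (100 μg total protein) were preincubated with β-lactam for 10 min at 37°C, then labeled with 40 μg/ml Bocillin FL for 15 min at 37°C. SDS-PAGE with fluorescence imaging at 520 nm. IC50 is 50% inhibition of Bocillin FL binding; 3 membrane isolations.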

[14] = Binding affinity to methicillin-resistant, vancomycin-intermediate, beta-lactamase-positive Staphylococcus aureus 1287 PBP4 by competitive binding assay
[15] = target: T1, Penicillin-binding protein 1A (Streptococcus pneumoniae serotype 4 (strain ATCC BAA-334 / TIGR4), UniProt Q04707); assay: Binding affinity to penicillin-resistant Streptococcus pneumoniae 24 PBP1A by competitive binding assay
T1 sequence (Q04707 whole entry): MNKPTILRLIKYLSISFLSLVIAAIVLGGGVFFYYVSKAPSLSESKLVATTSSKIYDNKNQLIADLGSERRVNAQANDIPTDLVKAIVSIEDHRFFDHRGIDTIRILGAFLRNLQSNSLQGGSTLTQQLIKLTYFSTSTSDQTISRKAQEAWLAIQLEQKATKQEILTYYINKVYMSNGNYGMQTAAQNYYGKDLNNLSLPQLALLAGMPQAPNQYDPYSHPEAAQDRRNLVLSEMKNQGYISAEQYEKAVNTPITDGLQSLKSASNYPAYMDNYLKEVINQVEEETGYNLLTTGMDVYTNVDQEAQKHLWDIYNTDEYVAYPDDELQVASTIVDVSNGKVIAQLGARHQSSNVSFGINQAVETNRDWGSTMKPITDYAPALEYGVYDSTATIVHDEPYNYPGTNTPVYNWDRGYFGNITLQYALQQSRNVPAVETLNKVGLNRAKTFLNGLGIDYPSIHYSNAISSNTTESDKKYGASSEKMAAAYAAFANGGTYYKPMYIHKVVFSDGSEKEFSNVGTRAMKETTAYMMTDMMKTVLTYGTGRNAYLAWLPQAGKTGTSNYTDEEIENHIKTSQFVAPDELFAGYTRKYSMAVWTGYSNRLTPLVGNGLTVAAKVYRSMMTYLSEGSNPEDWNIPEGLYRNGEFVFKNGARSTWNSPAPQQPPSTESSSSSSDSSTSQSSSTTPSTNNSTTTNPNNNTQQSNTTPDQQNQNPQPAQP
How it was run: (§3)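 Whole pneumococcal cells grown to OD600 0.3 in Todd-Hewitt broth with 0.5% yeast extract, resuspended in 50 mM NaPO4 pH 7.0. Cells (10^8–5 × 10^8 CFU/ml) incubated with β-lactam 10 min at 37°C, then Bocillin FL 10 μg/ml, 15 min at 37°C. SDS-PAGE, 520 nm fluorescence; IC50 = 50% inhibition of Bocillin FL binding; 2 experiments.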

[16] = Binding affinity to penicillin-resistant Streptococcus pneumoniae 2527 PBP1B by competitive binding assay
How it was run: (§4)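 Whole pneumococcal cells were grown to OD600 0.3 in Todd-Hewitt broth plus 0.5% yeast extract, then resuspended in 50 mM NaPO4, pH 7.0. Cells at 10^8 to 5 × 10^8 CFU/ml were exposed to β-lactam for 10 min at 37°C, alongside a reference without drug. They were then labeled with 10 μg/ml Bocillin FL for 15 min at 37°C. Proteins were resolved by SDS-PAGE and fluorescence read at 520 nm. IC50 was taken as 50% inhibition of Bocillin FL binding, from 2 experiments.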

[17] = Binding affinity to against penicillin-susceptible Streptococcus pneumoniae 1076 PBP3 by competitive binding assay; how it was run: as §3
[18] = Binding affinity to penicillin-resistant Streptococcus pneumoniae 2527 PBP3 by competitive binding assay; how it was run: as §4

## CO/N=C(\C(=O)N[C@@H]1C(=O)N2C(C(=O)O)=C(COC(C)=O)CS[C@H]12)c1csc(N)n1 [CEFOTAXIME]
Streptococcus pneumoniae [1]
  MIC: 32 µg/mL (≈ 70.3 µM)
Streptococcus pneumoniae [2]
  MIC: 16 µg/mL (≈ 35.1 µM)
Streptococcus pneumoniae [3]
  MIC: 2 µg/mL (≈ 4.39 µM)
Staphylococcus aureus [4]
  MIC: > 64 µg/mL
Staphylococcus aureus [5]
  MIC: > 64 µg/mL
Staphylococcus aureus [6]
  MIC: > 64 µg/mL
[7]
  IC50: 0.25 µg/mL (≈ 0.549 µM)
[8]
  IC50: 1 µg/mL (≈ 2.2 µM)
[9]
  IC50: 16 µg/mL (≈ 35.1 µM)
[10]
  IC50: 1 µg/mL (≈ 2.2 µM)
[11]
  IC50: 2 µg/mL (≈ 4.39 µM)
[12]
  IC50: 1 µg/mL (≈ 2.2 µM)
[13]
  IC50: > 8 µg/mL
[14]
  IC50: > 128 µg/mL
[15]
  IC50: 274 nM
[16]
  IC50: 0.25 µg/mL (≈ 0.549 µM)
[17]
  IC50: 0.1 µg/mL (≈ 0.22 µM)
[18]
  IC50: 0.1 µg/mL (≈ 0.22 µM)

## CO/N=C(\C(=O)N[C@@H]1C(=O)N2C(C(=O)O)=C(CSc3nc(=O)c(O)nn3C)CS[C@H]12)c1csc(N)n1 [CEFTRIAXONE]
Streptococcus pneumoniae [1]
  MIC: 32 µg/mL (≈ 57.7 µM)
Streptococcus pneumoniae [2]
  MIC: 8 µg/mL (≈ 14.4 µM)
Streptococcus pneumoniae [3]
  MIC: 2 µg/mL (≈ 3.61 µM)
Staphylococcus aureus [4]
  MIC: > 64 µg/mL
Staphylococcus aureus [5]
  MIC: > 64 µg/mL
Staphylococcus aureus [6]
  MIC: > 64 µg/mL
[7]
  IC50: 0.25 µg/mL (≈ 0.451 µM)
[8]
  IC50: 1 µg/mL (≈ 1.8 µM)
[9]
  IC50: 16 µg/mL (≈ 28.9 µM)
[10]
  IC50: 1 µg/mL (≈ 1.8 µM)
[11]
  IC50: 2 µg/mL (≈ 3.61 µM)
[12]
  IC50: 1 µg/mL (≈ 1.8 µM)
[13]
  IC50: > 8 µg/mL
[14]
  IC50: > 128 µg/mL
[15]
  IC50: 451 nM
[16]
  IC50: 0.125 µg/mL (≈ 0.225 µM)
[17]
  IC50: 0.1 µg/mL (≈ 0.18 µM)
[18]
  IC50: 0.25 µg/mL (≈ 0.451 µM)

## CC1(C)S[C@@H]2[C@H](NC(=O)Cc3ccccc3)C(=O)N2[C@H]1C(=O)O [PENICILLIN G]
Streptococcus pneumoniae [1]
  MIC: 16 µg/mL (≈ 47.8 µM)
Streptococcus pneumoniae [2]
  MIC: 8 µg/mL (≈ 23.9 µM)
Streptococcus pneumoniae [3]
  MIC: 4 µg/mL (≈ 12 µM)
Staphylococcus aureus [4]
  MIC: 8 µg/mL (≈ 23.9 µM)
Staphylococcus aureus [5]
  MIC: 32 µg/mL (≈ 95.7 µM)
Staphylococcus aureus [6]
  MIC: 64 µg/mL (≈ 191 µM)
[7]
  IC50: 4 µg/mL (≈ 12 µM)
[8]
  IC50: 4 µg/mL (≈ 12 µM)
[9]
  IC50: 0.5 µg/mL (≈ 1.5 µM)
[10]
  IC50: > 128 µg/mL
[11]
  IC50: 1 µg/mL (≈ 2.99 µM)
[12]
  IC50: 0.5 µg/mL (≈ 1.5 µM)
[13]
  IC50: > 8 µg/mL
[14]
  IC50: 4 µg/mL (≈ 12 µM)
